Screening results: PubChem, The Scripps Research Institute Molecular Screening Center
CHRM4 PAM: CHRM4 positive allosteric modulation. actives 0.4% (n = 360,000). activation, % at 3 µM. P08173. CHO-K1 hM4/Gqi5, Fluo-8 calcium fluorescence, ACh EC20; 0% = ACh EC20, 100% = maximal ACh;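 active = activation above its plate's cutoff, the mean activation of sample wells plus 3 SD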
CHRM5 agonist: agonists of human muscarinic M5 receptor (CHRM5). P08912. CHO-K1 hM5 cells, Fluo-8 calcium fluorescence; 0% DMSO wells, 100% maximal acetylcholine response. activation, % at 3 µM. actives 0.19% (n = 360,000);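 active = activation above the run's mean over test compounds plus 3 SD, cut at about 23% in these data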;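 note: signal is peak over basal fluorescence ratio across the kinetic read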
Target sequence (P08912 whole entry, looked up): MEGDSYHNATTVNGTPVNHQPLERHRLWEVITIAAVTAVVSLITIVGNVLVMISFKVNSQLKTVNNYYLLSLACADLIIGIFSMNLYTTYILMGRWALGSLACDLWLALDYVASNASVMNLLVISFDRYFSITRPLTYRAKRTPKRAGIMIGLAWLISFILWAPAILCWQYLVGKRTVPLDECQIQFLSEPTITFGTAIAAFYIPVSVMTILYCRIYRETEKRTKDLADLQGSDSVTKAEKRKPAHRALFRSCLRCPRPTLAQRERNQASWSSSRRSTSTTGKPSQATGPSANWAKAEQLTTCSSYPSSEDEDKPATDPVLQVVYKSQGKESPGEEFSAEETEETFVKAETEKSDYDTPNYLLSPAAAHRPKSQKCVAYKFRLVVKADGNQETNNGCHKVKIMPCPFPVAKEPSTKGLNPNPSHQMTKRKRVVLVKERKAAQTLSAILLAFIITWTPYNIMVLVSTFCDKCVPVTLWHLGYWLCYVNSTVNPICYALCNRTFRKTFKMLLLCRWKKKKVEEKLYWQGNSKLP
M4 ag: CHRM4 agonism in calcium assay | P08173 | CHO-K1 hM4/Gqi5, Fluo-8 calcium fluorescence; vehicle 0%, full acetylcholine response 100% | activation, % at 3 µM | actives 0.14% (n = 360,000);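 active = activation above the run mean over all test wells plus 3 SD, cut at about 32% in these data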;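 note: peak over basal fluorescence ratio per well then scaled between controls; 0% = DMSO wells and 100% = acetylcholine at EC100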
M4 antag: blocks acetylcholine activation of human M4 receptor | inhibition, % at 3 µM | P08173 | actives 0.73% (n = 360,000) | CHO-hM4 cells, ACh EC80, Fluo-8 calcium fluorescence | AID 624125;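 active = inhibition above its plate's cutoff, the mean inhibition of sample wells plus 3 SD, cut at about 27% in these data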;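 note: 0% = acetylcholine EC80 with DMSO and 100% = DMSO without agonist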
M5 antag: CHRM5 antagonism in calcium assay; P08912; CHO-hM5 cells, Fluo-8 calcium fluorescence, ACh EC80; inhibition, % at 3 µM; actives 0.59% (n = 360,000); AID 624040;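 active = inhibition above a per-plate cutoff, the mean of that plate's test compounds plus 3 SD, cut at about 27% in these data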;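 note: 0% = acetylcholine EC80 with DMSO and 100% = DMSO without agonist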
M5 PAM: positive allosteric modulators of human muscarinic M5 receptor; P08912; CHO-K1 hM5, Fluo-8 calcium, ACh EC20 PAM; 0% = ACh EC20, 100% = ACh EC100; activation, % at 3 µM; actives 0.3% (n = 360,000); AID 624038;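 active = activation above the run cutoff, the mean activation of all test compounds plus 3 SD, cut at about 18% in these data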
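Assay system: CHO-K1 hM5 cells / Incubation: Fluo-8 loading 80 min at 37 °C plus 30 min room temperature / Technique: Fluo-8 calcium dye fluorescence, kinetic read / Repeats: single replicate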
An asterisk follows results filed as active. This is a sample that favours compounds with a hit; in the whole collection about 1.8% have one here.

SMILES	CHRM4 PAM	CHRM5 agonist	M4 ag	M4 antag	M5 antag	M5 PAM
CCn1cc(C(=O)N(C)c2ccc(OC)cc2OC)c2cc(OC)c(OC)cc2c1=O	13.7*	-4.2	2.0	-26.9	0.1	11.0
O=C(NCC(=O)N1CCOCC1)c1ccccc1	-1.4	-1.3	1.2	10.8	8.9	-3.0
CC(=O)c1c(N2CCCCC2)nc(=S)n(Cc2ccccc2)c1C	-10.3	-6.0	0.7	7.1	-1.5	-0.9
CCOc1cc(OCC)cc(C(=O)N2CCC[C@H]2C(=O)N2CCC[C@H]2C(=O)N[C@@H](C)c2ccccc2)c1	6.3	1.7	0.8	0.6	1.6	-1.6
Cc1cc(C)c(OCCOCCN2CCNCC2)c(C)c1	2.1	-7.9	1.6	-21.9	-2.9	45.0*
Cc1csc(NC(=O)C2CC(=O)N(c3ccc4c(c3)OCCO4)C2)n1 (stereo not given)	-1.8	3.4	3.0	-3.8	-1.4	-6.4
O=C(Nc1ccccc1)Nc1cc([N+](=O)[O-])ccc1F	2.9	6.2	10.6	-10.8	4.5	-14.3
CC(C)[C@H](NC(=O)OC(C)(C)C)c1nnc(S(=O)(=O)Cc2c(F)cccc2Cl)o1	-15.5	-1.8	2.4	43.2*	7.9	-2.8
COc1ccc(S(=O)(=O)N2CC(O)CC2C(=O)OCc2nc3sc(C)c(C)c3c(=O)[nH]2)cc1 (stereo not given)	10.1	-0.3	1.2	3.1	-0.1	6.3
COc1ccc([C@H]2N[C@]3(CCCN(Cc4cccn4C)C3=O)[C@H]3C(=O)N(Cc4ccccc4)C(=O)[C@@H]23)cc1	1.6	1.3	0.3	-11.8	-1.1	6.5
CN(C(=O)c1ccccc1C(=O)OCC(=O)c1ccc(F)c(F)c1)C1CCCCC1	4.8	-0.3	6.1	-6.2	3.0	2.4
CSc1nc2ccc(NC(=O)CS(=O)(=O)c3ccccc3)cc2s1	-2.4	-0.2	5.1	-9.4	-7.9	4.7
O=C(NC(=S)N1CC=CCC1)c1ccccc1	7.6	0.9	0.8	-0.6	-0.1	1.1
O=C(Nc1ccc(Cl)c(Cl)c1)O/N=C/c1ccncc1	-18.4	7.5	14.1	14.4	31.6*	-15.8
Cc1cccc(C)c1NC(=O)CN1CCN(CC(=O)NCC2(N3CCCCC3)CCCCC2)CC1	-2.5	-0.3	-0.1	8.4	12.5	0.4
Cc1cc(N2CCCC2)ccc1/C=C1\NC(=S)N(C)C1=O	-10.8	42.0*	12.6	8.8	6.6	-9.2
O=C(Nc1cccc([N+](=O)[O-])c1)Nc1ccc2c(c1)CCC2	-5.0	5.5	18.1	0.5	35.1*	-14.3
COc1ccc(NC(C)=O)cc1NC(=O)C1CCN(C(=O)Nc2ccccc2)CC1	-5.9	2.0	-0.6	-6.3	-2.4	-0.7
CCc1ccc(/C=C2\SC(=S)N(CCCC(=O)N3CCN(C)CC3)C2=O)cc1	-4.5	0.5	7.4	5.6	12.0	-10.7
C=CCn1c(C)c(C(C)=O)c(N2CCCC2)nc1=S	-14.1	-13.2	0.0	72.0*	-0.9	6.8
CCCCCC[n+]1ccccc1/C=C/c1ccc(N(C)C)cc1	-17.1	42.5*	32.5*	49.4*	63.5*	-21.4
Cc1ccc(NC(=O)CN2C(=O)NC3(CCCc4ccccc43)C2=O)cc1S(=O)(=O)N1CCOCC1 (stereo not given)	-10.2	-9.2	20.1	-6.3	99.7*	-20.0
CN(C)c1oc(/C=C/c2cccs2)nc1S(=O)(=O)c1ccccc1	5.1	-4.4	0.8	-6.3	-5.8	1.8
COc1cccc(NS(=O)(=O)c2ccc(-n3cccn3)cc2)c1	-11.8	4.2	26.4	30.8*	18.2	-14.1
O=C(NNC(=S)Nc1ccccc1Cl)c1ccccc1Br	5.0	-1.5	5.3	-14.1	6.0	-5.9
SMILES	CHRM4 PAM	CHRM5 agonist	M4 ag	M4 antag	M5 antag	M5 PAM
COc1ccc(S(=O)(=O)Nc2c(C(=O)O)[nH]c3ccc(OC)cc23)cc1	14.1	-3.6	0.6	5.6	7.0	1.5
CCOC(=O)c1cnc2c(C)cccc2c1NCCCN1CCOCC1	20.2*	-2.0	3.6	-1.8	4.7	2.0
CC1CCCCN1C(=O)CSc1nc(-c2ccccc2)cc(=O)[nH]1 (stereo not given)	8.7	1.1	2.0	-2.7	-8.8	20.0*
COc1ccc(S(=O)(=O)NCC2CCCN(C(=O)CCC(F)(F)F)C2)cc1 (stereo not given)	-5.6	13.9	0.4	-7.0	10.7	38.6*
O=C(CCCCCCCC(=O)N1CCCC1)N1CCCC1	0.0	6.9	0.3	-8.5	4.6	7.1
COc1ccc(S(=O)(=O)N2CCc3ccccc32)cc1C(=O)Nc1ccc(C(N)=O)cc1	-8.1	-3.1	10.3	3.5	36.5*	-36.6
OCCN(CC#CCC(O)(c1ccccc1)C1CCCC1)CCO (stereo not given)	-1.2	-13.0	1.3	-6.5	-0.8	7.0
CN(C)CCC(=O)N1c2ccccc2Sc2ccc(Cl)cc21	-24.4	-10.1	0.3	95.8*	99.5*	-19.8
CCCCn1c(N)c(N(CCC(C)C)C(=O)COC(=O)Cc2ccc(Cl)cc2)c(=O)[nH]c1=O	5.3	0.5	-0.4	-0.2	12.3	-0.1
COc1ccc(CCNc2nc(-c3cccnc3)nc3ccccc23)cc1OC	-19.1	-0.1	15.3	28.2*	39.4*	-14.8
CCc1cccc(C)c1NC(=O)CN1C(=O)NC(CCc2ccccc2)C1=O (stereo not given)	2.6	-0.6	1.7	-14.5	7.8	8.1
COc1ccc2c(n1)Sc1nc3ccccc3nc1N2	-3.3	30.9*	54.3*	1.4	22.6	-6.4
O=C(Nc1nnc(-c2ccco2)o1)c1ccc(S(=O)(=O)N2CCCC2)cc1	2.3	0.0	0.8	5.1	-14.7	6.8
COC(=O)c1ccc(N2C(c3cc(OC)cc(OC)c3)=Cc3ccc(-c4cccnc4)cc3C2CC(=O)C2CC2)cc1 (stereo not given)	3.5	0.4	1.1	-3.0	-1.7	3.1
CCCCNc1c(-c2ccc(Sc3ccc(OC)cc3)cc2)nc2cc(C)ccn12	-12.8	-5.3	3.8	43.6*	11.2	-13.1
C[C@]12c3[nH]c4ccc(Cl)cc4c3CCN1C(=O)[C@@H](CC(=O)NCCc1ccccn1)C[C@@H]2C(=O)N1CCCCC1	2.0	2.6	0.1	-3.3	5.0	-1.9
Cc1cc(C)c(C#N)c(SCC(=O)c2ccccc2)n1	26.0*	-7.2	2.8	-4.2	8.2	-7.1
COc1ccc(-c2cc(C(F)(F)F)nc(S(=O)(=O)CCCC(=O)Nc3cccc(O)c3)n2)cc1OC	-5.3	-1.3	16.8	8.8	27.2*	-10.7
C[C@@]12C(=O)Nc3cc(F)c(F)cc3C(=O)N1[C@H]1c3ccccc3OC[C@@H]1[C@@H]2c1ccccc1	-14.8	-4.4	2.2	71.3*	23.4	-38.3
